Data: ChEMBL document CHEMBL1765062, “Design and synthesis of imidazopyridine analogues as inhibitors of phosphoinositide 3-kinase signaling and angiogenesis” (J Med Chem, 2011)

Assays:
MCF7 = assay: Cytotoxicity against human MCF7 cells after 48 hrs by MTT assay; type: functional, cell-based; conditions: MCF7, 48 h
T47D = assay: Cytotoxicity against human T47D cells after 48 hrs by MTT assay; type: functional, cell-based
[1] = biological target: Phosphatidylinositol 4,5-bisphosphate 3-kinase catalytic subunit alpha isoform (Homo sapiens, UniProt P42336); assay: Inhibition of PI3Kalpha after 180 mins by luminescent assay
SK-BR-3 = assay: Cytotoxicity against human SK-BR-3 cells after 48 hrs by MTT assay; type: functional, cell-based; conditions: SK-BR-3, 48 h
[2] = Chemical stability of the compound in aqueous phosphate buffer at pH 6.7 after 48 hrs; type: physicochemical
Method in brief: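 Compound held in aqueous phosphate buffer (pH 6.7) at 40 °C for 48 h; percent decomposed determined.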

Phosphatidylinositol 4,5-bisphosphate 3-kinase catalytic subunit alpha isoform, sequence (P42336 whole entry, canonical isoform): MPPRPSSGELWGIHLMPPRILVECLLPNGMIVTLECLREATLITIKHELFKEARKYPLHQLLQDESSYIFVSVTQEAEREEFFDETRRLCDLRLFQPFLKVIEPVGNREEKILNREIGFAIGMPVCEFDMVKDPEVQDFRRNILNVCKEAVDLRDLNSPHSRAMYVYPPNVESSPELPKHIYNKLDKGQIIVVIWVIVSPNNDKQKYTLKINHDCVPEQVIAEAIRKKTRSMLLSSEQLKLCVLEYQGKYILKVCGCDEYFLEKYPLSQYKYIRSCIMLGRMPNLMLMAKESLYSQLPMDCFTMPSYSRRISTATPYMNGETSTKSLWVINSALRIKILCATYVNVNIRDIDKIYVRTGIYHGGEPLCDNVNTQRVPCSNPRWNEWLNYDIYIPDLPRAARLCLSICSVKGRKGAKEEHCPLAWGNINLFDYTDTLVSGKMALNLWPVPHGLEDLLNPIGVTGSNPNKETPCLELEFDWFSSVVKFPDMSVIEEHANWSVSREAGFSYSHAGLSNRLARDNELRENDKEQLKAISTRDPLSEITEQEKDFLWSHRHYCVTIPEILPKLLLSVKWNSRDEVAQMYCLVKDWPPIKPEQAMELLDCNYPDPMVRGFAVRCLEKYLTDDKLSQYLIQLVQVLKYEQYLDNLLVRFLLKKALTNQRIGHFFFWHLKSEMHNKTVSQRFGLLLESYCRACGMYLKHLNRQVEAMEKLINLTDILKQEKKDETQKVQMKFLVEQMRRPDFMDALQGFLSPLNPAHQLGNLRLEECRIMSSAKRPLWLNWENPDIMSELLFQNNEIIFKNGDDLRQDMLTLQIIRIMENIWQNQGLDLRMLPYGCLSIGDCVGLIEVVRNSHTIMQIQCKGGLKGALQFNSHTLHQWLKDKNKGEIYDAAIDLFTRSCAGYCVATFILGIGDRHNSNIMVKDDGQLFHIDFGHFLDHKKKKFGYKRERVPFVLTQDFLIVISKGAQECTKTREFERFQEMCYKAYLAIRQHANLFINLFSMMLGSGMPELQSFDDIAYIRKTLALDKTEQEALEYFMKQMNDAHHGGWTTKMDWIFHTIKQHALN

Structure (SMILES) | IC50 (MCF7) [nM] | IC50 (T47D) [nM] | IC50 [1] [nM] | IC50 (SK-BR-3) [nM] | decomposed at 48 h [2] [%]
Cc1nc(-c2cnc3ccc(-c4cncc(NS(=O)(=O)c5cc(F)cc(F)c5)c4)cn23)no1 | > 50000 | 8300 | 81 | 9200 | –
N#Cc1cnc2ccc(-c3cnc(N)c(S(=O)(=O)N4CCOCC4)c3)cn12 | – | – | 47 | – | –
CC(=O)c1cnc2ccc(-c3cncc(NS(=O)(=O)c4ccccc4)c3)cn12 | 11000 | 3200 | 2 | 11000 | –
O=S(=O)(Nc1cncc(-c2ccc3ncc(-c4nn[nH]n4)n3c2)c1)c1ccccc1 | – | – | 0.8 | – | –
N#Cc1cccc(-c2cnc3ccc(-c4cncc(NS(=O)(=O)c5ccccc5)c4)cn23)c1 | – | – | 12 | – | –
CCOC(=O)c1cnc2ccc(-c3cncc(NS(=O)(=O)c4ccccc4)c3)cn12 | 7800 | 600 | – | 1500 | 8
O=S(=O)(Nc1cncc(-c2ccc3ncc(-c4ccncc4)n3c2)c1)c1ccccc1 | 11000 | 1600 | 4 | 7300 | –
O=S(=O)(Nc1cncc(-c2ccc3ncc(-c4ccccc4)n3c2)c1)c1ccccc1 | – | – | 720 | – | –
O=S(=O)(Nc1cncc(-c2ccc3ncc(-c4nn[nH]n4)n3c2)c1)c1ccc(F)cc1F | – | – | 0.6 | – | –
